{"source": "ChEMBL document CHEMBL3297682", "about": "“Synthesis and anticancer activity of γ-(triazolyl ethylidene)butenolides and polyfunctional pyrrolinones” (Eur J Med Chem, 2014)", "key": {"[1]": {"system": "U-937", "experiment": "Antiproliferative activity against human U937 cells after 24 hrs by MTT assay", "type": "functional, cell-based", "settings": "U-937, 24 h", "method_in_brief": "(§1)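 1×10^4 cells/well seeded in DMEM with 10% FBS and antibiotic-antimycotic, grown 24 h at 37 °C under 5% CO2. Compounds diluted in phenol red-free DMEM with 2% FBS and given for 24 h, with vehicle control. MTT (5 mg/mL, 20 µL) added for 3 h. Formazan dissolved in DMSO, absorbance read at 570 nm. IC50 is the concentration giving 50% growth inhibition.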"}, "[2]": {"system": "MDA-MB-231", "experiment": "Induction of apoptosis in human MDA-MB-231 cells assessed as necrotic cells measured compound treated 1 hr post 10 mM ROS inhibitor NAC addition measured after 24 hrs by Annexin-V/PI staining based flow cytometry (reference value: 0.84%)", "type": "functional"}, "[3]": {"system": "MDA-MB-231", "experiment": "Induction of apoptosis in human MDA-MB-231 cells assessed as early apoptotic cells at 22 uM measured after 24 hrs by Annexin-V/PI staining based flow cytometry (reference value: 19.77%)", "type": "functional", "method_in_brief": "(§2)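 MDA-MB-231 cells (1×10^6) seeded in six-well plates, grown overnight, then exposed 24 h to 11 or 22 µM. Cells trypsinized, washed in PBS, stained with Annexin-V-FITC and propidium iodide using a kit, and analysed by flow cytometry. Compared with untreated vehicle control.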"}, "[4]": {"system": "MDA-MB-231", "experiment": "Induction of apoptosis in human MDA-MB-231 cells assessed as late apoptotic cells measured after 24 hrs by Annexin-V/PI staining based flow cytometry (reference value: 2.91%)", "type": "functional"}, "[5]": {"system": "MDA-MB-231", "experiment": "Induction of apoptosis in human MDA-MB-231 cells assessed as early apoptotic cells compound treated 1 hr post 10 mM ROS inhibitor NAC addition measured after 24 hrs by Annexin-V/PI staining based flow cytometry (reference value: 11.31%)", "type": "functional"}, "[6]": {"system": "MDA-MB-231", "experiment": "Induction of apoptosis in human MDA-MB-231 cells assessed as early apoptotic cells measured after 24 hrs by Annexin-V/PI staining based flow cytometry (reference value: 11.31%)", "type": "functional"}, "[7]": {"system": "HCT-116", "experiment": "Induction of cell cycle arrest in human HCT116 cells assessed as accumulation at subG1 phase at IC50 concentration measured after 24 hrs by propidium iodide staining based flow cytometry", "type": "functional", "method_in_brief": "(§3)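 1×10^6 cells seeded in six-well plates and treated 24 h. Floating and trypsinized adherent cells pooled and fixed in 70% ethanol. Cells washed in PBS, then stained 30 min at room temperature in the dark with 30 µg/mL propidium iodide in PBS containing RNase A. DNA content measured by flow cytometry.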"}, "[8]": {"system": "MDA-MB-231", "experiment": "Induction of cell cycle arrest in human MDA-MB-231 cells assessed as accumulation at subG1 phase at IC50 concentration measured after 24 hrs by propidium iodide staining based flow cytometry", "type": "functional", "method_in_brief": "as §3"}, "[9]": {"system": "MCF7", "experiment": "Antiproliferative activity against human MCF7 cells after 24 hrs by MTT assay", "type": "functional, cell-based", "settings": "MCF7, 24 h", "method_in_brief": "as §1"}, "[10]": {"system": "MDA-MB-231", "experiment": "Induction of apoptosis in human MDA-MB-231 cells assessed as early apoptotic cells at 11 uM measured after 24 hrs by Annexin-V/PI staining based flow cytometry (reference value: 19.77%)", "type": "functional", "method_in_brief": "as §2"}, "[11]": {"system": "MDA-MB-231", "experiment": "Antiproliferative activity against human MDA-MB-231 cells after 24 hrs by MTT assay", "type": "functional, cell-based", "settings": "MDA-MB-231, 24 h", "method_in_brief": "as §1"}, "[12]": {"system": "MDA-MB-231", "experiment": "Induction of apoptosis in human MDA-MB-231 cells assessed as viable cells compound treated 1 hr post 10 mM ROS inhibitor NAC addition measured after 24 hrs by Annexin-V/PI staining based flow cytometry (reference value: 84.94%)", "type": "functional"}, "[13]": {"system": "MDA-MB-231", "experiment": "Induction of apoptosis in human MDA-MB-231 cells assessed as viable cells measured after 24 hrs by Annexin-V/PI staining based flow cytometry (reference value: 84.94%)", "type": "functional"}, "[14]": {"system": "MDA-MB-231", "experiment": "Induction of apoptosis in human MDA-MB-231 cells assessed as late apoptotic cells compound treated 1 hr post 10 mM ROS inhibitor NAC addition measured after 24 hrs by Annexin-V/PI staining based flow cytometry (reference value: 2.91%)", "type": "functional"}, "[15]": {"system": "MDA-MB-231", "experiment": "Increase in phosphorylated p38 level in human MDA-MB-231 cells after 24 hrs by western blot analysis", "type": "functional, cell-based", "method_in_brief": "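MDA-MB-231 cells (1×10^6) seeded 24 h, then treated 24 h at 11 and 22 µM. Cells lysed in ice-cold RIPA and protein measured by Bradford. 40 µg protein run on SDS-PAGE and transferred to PVDF. Membranes blocked with 1% BSA, probed overnight at 4 °C for p-p38 and total p38, then with HRP secondary for 2 h.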"}, "[16]": {"system": "HEK293", "experiment": "Cytotoxicity against human HEK293 cells after 24 hrs by MTT assay", "type": "cell-based", "settings": "HEK293, 24 h", "method_in_brief": "as §1"}, "[17]": {"system": "HCT-116", "experiment": "Antiproliferative activity against human HCT116 cells after 24 hrs by MTT assay", "type": "functional, cell-based", "settings": "HCT-116, 24 h", "method_in_brief": "as §1"}, "[18]": {"system": "U-937", "experiment": "Induction of cell cycle arrest in human U937 cells assessed as accumulation at subG1 phase at IC50 concentration measured after 24 hrs by propidium iodide staining based flow cytometry", "type": "functional", "method_in_brief": "as §3"}, "[19]": {"system": "PC-3", "experiment": "Antiproliferative activity against human PC3 cells after 24 hrs by MTT assay", "type": "functional, cell-based", "settings": "PC-3, 24 h", "method_in_brief": "as §1"}, "[20]": {"system": "MDA-MB-231", "experiment": "Induction of apoptosis in human MDA-MB-231 cells assessed as late apoptotic cells at 11 uM measured after 24 hrs by Annexin-V/PI staining based flow cytometry (reference value: 6.11%)", "type": "functional", "method_in_brief": "as §2"}, "[21]": {"system": "PC-3", "experiment": "Induction of cell cycle arrest in human PC3 cells assessed as accumulation at subG1 phase at IC50 concentration measured after 24 hrs by propidium iodide staining based flow cytometry", "type": "functional", "method_in_brief": "as §3"}, "[22]": {"system": "MDA-MB-231", "experiment": "Induction of apoptosis in human MDA-MB-231 cells assessed as viable cells at 22 uM measured after 24 hrs by Annexin-V/PI staining based flow cytometry (reference value: 71.87%)", "type": "functional", "settings": "MDA-MB-231, 24 h, read-out: Activity", "method_in_brief": "as §2"}, "[23]": {"system": "MDA-MB-231", "experiment": "Induction of apoptosis in human MDA-MB-231 cells assessed as necrotic cells at 22 uM measured after 24 hrs by Annexin-V/PI staining based flow cytometry (reference value: 2.24%)", "type": "functional", "method_in_brief": "as §2"}, "[24]": {"system": "MDA-MB-231", "experiment": "Induction of apoptosis in human MDA-MB-231 cells assessed as late apoptotic cells at 22 uM measured after 24 hrs by Annexin-V/PI staining based flow cytometry (reference value: 6.11%)", "type": "functional", "method_in_brief": "as §2"}, "[25]": {"system": "MDA-MB-231", "experiment": "Induction of apoptosis in human MDA-MB-231 cells assessed as viable cells at 11 uM measured after 24 hrs by Annexin-V/PI staining based flow cytometry (reference value: 71.87%)", "type": "functional", "settings": "MDA-MB-231, 24 h, read-out: Activity", "method_in_brief": "as §2"}, "[26]": {"system": "MDA-MB-231", "experiment": "Induction of apoptosis in human MDA-MB-231 cells assessed as necrotic cells at 11 uM measured after 24 hrs by Annexin-V/PI staining based flow cytometry (reference value: 2.24%)", "type": "functional", "method_in_brief": "as §2"}, "[27]": {"system": "MCF7", "experiment": "Induction of cell cycle arrest in human MCF7 cells assessed as accumulation at subG1 phase at IC50 concentration measured after 24 hrs by propidium iodide staining based flow cytometry", "type": "functional", "method_in_brief": "as §3"}, "[28]": {"system": "MDA-MB-231", "experiment": "Induction of reactive oxygen species production in human MDA-MB-231 cells after 24 hrs by DCFH-DA dye based flow cytometry", "type": "functional, cell-based", "method_in_brief": "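MDA-MB-231 cells (1×10^6) seeded 24 h in six-well plates, then treated 24 h. Cells harvested, washed in PBS and fixed in absolute methanol. Cells resuspended in PBS with 15 µg/mL DCFH-DA for 30 min in the dark, then pelleted, taken up in PBS, and fluorescence read by flow cytometry.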"}, "[29]": {"system": "MDA-MB-231", "experiment": "Effect on phosphorylated p38 level in human MDA-MB-231 cells at 11 uM after 24 hrs by western blot analysis pretreated with ROS inhibitor NAC", "type": "functional, cell-based", "method_in_brief": "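MDA-MB-231 cells pretreated with NAC, then exposed to compound at 11 µM for 24 h. Lysates in RIPA quantified by Bradford. 40 µg protein resolved by SDS-PAGE and blotted to PVDF. Membranes blocked with 1% BSA, probed overnight at 4 °C for phospho-p38 and p38, then with HRP secondary.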"}, "[30]": {"system": "MDA-MB-231", "experiment": "Induction of apoptosis in human MDA-MB-231 cells assessed as necrotic cells measured after 24 hrs by Annexin-V/PI staining based flow cytometry (reference value: 0.84%)", "type": "functional"}}, "note": "Calls of active or inactive are those of the source. No cut-off for these calls is given here."}
{"smiles": "COC1=C(OC)C(O)(CCn2cc(-c3ccc(C(C)(C)C)cc3)nn2)NC1=O", "note": "(stereo not given)", "values": [{"measurement": "IC50", "setting": "[1]", "value": "> 100", "unit": "µM"}, {"measurement": "Activity", "setting": "[2]", "value": 1.112, "unit": "%"}, {"measurement": "Activity", "setting": "[3]", "value": 41.92, "unit": "%"}, {"measurement": "Activity", "setting": "[4]", "value": 10.98, "unit": "%"}, {"measurement": "Activity", "setting": "[5]", "value": 13.91, "unit": "%"}, {"measurement": "Activity", "setting": "[6]", "value": 32.05, "unit": "%"}, {"measurement": "Activity", "setting": "[7]", "value": "Active"}, {"measurement": "Activity", "setting": "[8]", "value": "Active"}, {"measurement": "IC50", "setting": "[9]", "value": "> 100", "unit": "µM"}, {"measurement": "Activity", "setting": "[10]", "value": 27.35, "unit": "%"}, {"measurement": "IC50", "setting": "[11]", "value": 11.3, "unit": "µM"}, {"measurement": "Activity", "setting": "[12]", "value": 81.36, "unit": "%"}, {"measurement": "Activity", "setting": "[13]", "value": 56.21, "unit": "%"}, {"measurement": "Activity", "setting": "[14]", "value": 3.61, "unit": "%"}, {"measurement": "Activity", "setting": "[15]", "value": "Dose-dependent effect"}, {"measurement": "IC50", "setting": "[16]", "value": 62, "unit": "µM"}, {"measurement": "IC50", "setting": "[17]", "value": 50.3, "unit": "µM"}, {"measurement": "Activity", "setting": "[18]", "value": "Active"}, {"measurement": "IC50", "setting": "[19]", "value": 30.4, "unit": "µM"}, {"measurement": "Activity", "setting": "[20]", "value": 3.38, "unit": "%"}, {"measurement": "Activity", "setting": "[21]", "value": "Active"}, {"measurement": "viability at 22 µM", "setting": "[22]", "value": 48.8, "unit": "%"}, {"measurement": "Activity", "setting": "[23]", "value": 2.35, "unit": "%"}, {"measurement": "Activity", "setting": "[24]", "value": 6.95, "unit": "%"}, {"measurement": "viability at 11 µM", "setting": "[25]", "value": 67.8, "unit": "%"}, {"measurement": "Activity", "setting": "[26]", "value": 1.48, "unit": "%"}, {"measurement": "Activity", "setting": "[27]", "value": "Active"}, {"measurement": "Activity", "setting": "[28]", "value": "Active"}, {"measurement": "Activity", "setting": "[29]", "value": "inactive"}, {"measurement": "Activity", "setting": "[30]", "value": 0.76, "unit": "%"}]}
